Measurements pooled from the literature.
Compare with care: the assays were run in different laboratories.
CA9: Carbonic anhydrase 9 (CA9, Homo sapiens, UniProt Q16790)
MAOB: Amine oxidase [flavin-containing] B (MAOB, Homo sapiens, UniProt P27338)
EDNRB: Endothelin receptor type B (EDNRB, Homo sapiens, UniProt P24530)
CHRM4: Muscarinic acetylcholine receptor M4 (CHRM4, Homo sapiens, UniProt P08173)
HRH1: Histamine H1 receptor (HRH1, Homo sapiens, UniProt P35367)
Adora1: Adenosine receptor A1 (Adora1, Rattus norvegicus, UniProt P25099)

`CCOC(=O)C1CSc2[nH]c(=O)sc2C1c1cn(-c2ccccc2)nc1-c1ccc(Br)cc1` (centres unmarked) has an inhibition of 91.6% (CA9; enzyme activity, inhibitor; 100 µM).
For `Cc1ccc(NC(=O)c2cc(Cl)ccc2O)cc1[N+](=O)[O-]`, the inhibition was 85% (MAOB; enzyme activity, inhibitor; 1 µM, 20 min).
For `Oc1cccc(Nc2nc(-c3ccc(F)cc3F)cs2)c1`, the inhibition was -4.3% (EDNRB; cell-free assay; 10 µM).
`O=c1c2ccccc2c(Cc2ccc(Cl)cc2)nn1C1CCCNCC1` (centres unmarked) gave an inhibition of 34% (KCNU1 (Homo sapiens, UniProt A8MYU2); ion current, inhibitor, patch clamp; HEK293; 10 µM).
The inhibition of `CN(C)C1CCN(CC#Cc2nn(C3CCCC3)c3nc(NCc4ccccc4)ncc23)C1` (centres unmarked) is reported as 4% (Serine/threonine-protein kinase N1 (PKN1, Homo sapiens, UniProt Q16512); enzyme activity, inhibitor, FRET; 10 µM).
`CCOC(=O)C1CSc2[nH]c(=O)sc2C1c1cn(-c2ccccc2)nc1-c1ccc(C)cc1` (centres unmarked) gave an inhibition of 18.9% (CA9; enzyme activity, inhibitor; 10 nM).
The inhibition of `O=C(Nc1ccc([N+](=O)[O-])cc1Cl)c1ccccc1` is reported as 25% (MAOB; enzyme activity, inhibitor; 1 µM, 20 min).
The inhibition of `CCOC(=O)C1CSc2[nH]c(=O)sc2C1c1cn(-c2ccccc2)nc1-c1ccc(OC)cc1` (centres unmarked) is reported as 53.6% (CA9; enzyme activity, inhibitor; 0.1 µM).
With `O=C(Nc1ccc([N+](=O)[O-])cc1)c1ccc([N+](=O)[O-])cc1Cl` the inhibition was 68% (MAOB; enzyme activity, inhibitor; 1 µM, 20 min).
The inhibition of `O=C(Nc1ccc(S(=O)(=O)N2CCC(Cl)CC2)cc1)c1ccc([N+](=O)[O-])o1` is reported as 3% (EDNRB; ligand displacement, radioligand; 10 µM).
For `CCCNc1nc2ccccc2n1Cc1ccc(Cl)cc1`, the inhibition was -7.49% (CHRM4; ligand displacement; 10 µM).
For `O=C(c1ccc(Cl)cc1)N(Cc1ccccc1)C1CCCCC1`, the inhibition was -0.7% (HRH1; cell-free assay; 10 µM).
With `CCOC(=O)C1CSc2[nH]c(=O)sc2C1c1cn(-c2ccccc2)nc1-c1ccccc1` (centres unmarked) the inhibition was 75.5% (CA9; enzyme activity, inhibitor; 10 µM).
`O=C(Nc1ccccc1Cl)c1ccc([N+](=O)[O-])cc1Cl` has an inhibition of 6% (MAOB; enzyme activity, inhibitor; 1 µM, 20 min).
For `O=C1NC(=S)C(=Cc2cn(-c3ccccc3)nc2-c2ccc(Br)cc2)S1`, the inhibition was 66.2% (CA9; enzyme activity, inhibitor; 1 µM).
With `CC(C)N1CCCn2c1nc1c2c(=O)n(C)c(=O)n1C` the inhibition was 38% (Adora1; ligand displacement, radioligand; 25 µM, cell membranes).
For `Cc1ccc(-n2nc(C(C)(C)C)cc2NC(=O)Nc2ccc(OCCN3CCOCC3)c3ccccc23)cc1`, the inhibition was 17% (Tyrosine-protein phosphatase non-receptor type 2 (PTPN2, Homo sapiens, UniProt P17706); enzyme activity, inhibitor; 10 µM).
For `N#CC1CSc2[nH]c(=O)sc2C1c1cn(-c2ccccc2)nc1-c1ccc(Br)cc1` (centres unmarked), the inhibition was 28.9% (CA9; enzyme activity, inhibitor; 10 nM).
The inhibition of `CN1CCCn2c1nc1c2c(=O)n(C)c(=O)n1C` is reported as 28% (Adora1; ligand displacement, radioligand; 25 µM, cell membranes).
The inhibition of `COc1cc(NC(C)=O)c(Cl)cc1C(=O)Nc1nccs1` is reported as -2% (HRH1; cell-free assay; 10 µM).
`O=C(Nc1ccc(C(F)(F)F)cc1C(F)(F)F)c1cc(Cl)ccc1O` has an inhibition of 84% (MAOB; enzyme activity, inhibitor; 1 µM, 20 min).
The inhibition of `Cc1ccc(C(=O)Nc2ccc(S(=O)(=O)O)c3cc(S(=O)(=O)O)cc(S(=O)(=O)O)c23)cc1NC(=O)c1cccc(NC(=O)Nc2cccc(C(=O)Nc3cc(C(=O)Nc4ccc(S(=O)(=O)O)c5cc(S(=O)(=O)O)cc(S(=O)(=O)O)c45)ccc3C)c2)c1` is reported as 85% (NAD-dependent protein deacylase sirtuin-5, mitochondrial (SIRT5, Homo sapiens, UniProt Q9NXA8); enzyme activity, inhibitor; 100 µM).
The inhibition of `CCN(Cc1ccccc1C(F)(F)F)C(=O)C1CCN(S(=O)(=O)c2ccc3[nH]ncc3c2)CC1` is reported as 8% (EDNRB; ligand displacement, radioligand; 10 µM).
With `O=C(c1ccc(F)cc1)N(Cc1ccccc1)C1CCCCC1` the inhibition was 3% (EDNRB; cell-free assay; 10 µM).
The inhibition of `CCOc1ccc(C(=O)Nc2ccc(OC(F)(F)F)cc2)cc1OCC` is reported as 1% (MAOB; enzyme activity, inhibitor; 1 µM, 20 min).
The inhibition of `CCC(C)N1CCCn2c1nc1c2c(=O)n(C)c(=O)n1C` (centres unmarked) is reported as 40% (Adora1; ligand displacement, radioligand; 25 µM, cell membranes).
`CCN(CC)c1ccc(C2Nc3ccc(C(=O)c4ccccc4)cc3NC3=C2C(=O)CC(C)(C)C3)cc1` (centres unmarked) gave an inhibition of -1% (CHRM4; ligand displacement, radioligand; 10 µM).
With `O=C(Nc1ccc([N+](=O)[O-])cc1Cl)c1cc2ccccc2s1` the inhibition was 40% (MAOB; enzyme activity, inhibitor; 1 µM, 20 min).
The inhibition of `C#CCN1CCCn2c1nc1c2c(=O)n(C)c(=O)n1C` is reported as 46% (Adora1; ligand displacement, radioligand; 25 µM, cell membranes).
With `CS(=O)(=O)Nc1cccc2cccnc12` the inhibition was > 21% (Lactoylglutathione lyase (GLO1, Homo sapiens, UniProt Q04760); enzyme activity, inhibitor, absorbance; 50 µM).
`N#Cc1ccc(NC(=O)c2ccc3c(c2)OCO3)cc1` has an inhibition of 87% (MAOB; enzyme activity, inhibitor; 1 µM, 20 min).
`CCOC(=O)C1CSc2[nH]c(=O)sc2C1c1cn(-c2ccccc2)nc1-c1ccc(Cl)cc1` (centres unmarked) has an inhibition of 86.3% (CA9; enzyme activity, inhibitor; 10 µM).
